Reference: ChEMBL document CHEMBL1140307, “Design and synthesis of alpha-aryloxyphenylacetic acid derivatives: a novel class of PPARalpha/gamma dual agonists with potent antihyperglycemic and lipid modulating activity” (J Med Chem, 2005)

Key:
[1] = biological target: T1, Peroxisome proliferator-activated receptor alpha (Homo sapiens, UniProt Q07869); assay: In vitro binding affinity for human PPAR alpha
T1 sequence (Q07869 whole entry): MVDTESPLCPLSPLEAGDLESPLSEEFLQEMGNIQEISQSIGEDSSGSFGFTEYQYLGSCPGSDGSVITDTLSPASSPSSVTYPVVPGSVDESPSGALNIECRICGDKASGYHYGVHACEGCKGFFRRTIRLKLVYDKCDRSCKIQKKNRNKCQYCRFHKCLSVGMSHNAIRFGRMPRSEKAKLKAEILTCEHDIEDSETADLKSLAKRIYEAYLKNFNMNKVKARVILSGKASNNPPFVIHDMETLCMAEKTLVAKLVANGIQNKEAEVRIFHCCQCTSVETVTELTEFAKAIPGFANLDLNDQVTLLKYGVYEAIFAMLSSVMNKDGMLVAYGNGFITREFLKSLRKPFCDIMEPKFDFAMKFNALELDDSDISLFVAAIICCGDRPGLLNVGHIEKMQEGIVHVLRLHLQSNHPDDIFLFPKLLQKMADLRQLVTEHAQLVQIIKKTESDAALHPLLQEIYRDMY

[2] = biological target: T2, Peroxisome proliferator-activated receptor gamma (Homo sapiens, UniProt P37231); assay: In vitro binding affinity for human PPAR gamma
T2 sequence (P37231 whole entry): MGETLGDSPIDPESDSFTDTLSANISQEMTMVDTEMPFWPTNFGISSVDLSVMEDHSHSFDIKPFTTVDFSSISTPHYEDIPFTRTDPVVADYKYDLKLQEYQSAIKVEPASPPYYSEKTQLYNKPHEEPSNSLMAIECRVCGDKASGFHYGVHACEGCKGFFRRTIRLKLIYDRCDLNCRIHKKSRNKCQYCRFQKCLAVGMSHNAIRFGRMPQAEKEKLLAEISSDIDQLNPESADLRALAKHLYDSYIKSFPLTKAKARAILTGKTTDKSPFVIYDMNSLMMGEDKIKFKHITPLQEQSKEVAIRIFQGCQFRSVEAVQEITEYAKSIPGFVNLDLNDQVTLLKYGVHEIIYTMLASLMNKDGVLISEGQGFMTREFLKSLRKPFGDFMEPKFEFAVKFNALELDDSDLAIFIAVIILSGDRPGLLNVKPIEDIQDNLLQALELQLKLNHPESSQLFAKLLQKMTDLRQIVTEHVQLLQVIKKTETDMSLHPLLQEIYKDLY

[3] = biological target: T3, Peroxisome proliferator-activated receptor alpha (Homo sapiens) (UniProt Q07869); assay: Maximal activation of human Peroxisome proliferator activated receptor alpha
T3 sequence (whole entry): T1 sequence (Q07869 whole entry)
How it was run: (§1)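 Cell-based transactivation assay using GAL4-PPAR chimeric receptors with a reporter gene carrying a GAL4 response element. The top concentration tested was 3 µM. Values are the mean of three determinations.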

[4] = biological target: T4, Peroxisome proliferator-activated receptor gamma (Homo sapiens) (UniProt P37231); assay: Maximal activation of human Peroxisome proliferator activated receptor gamma; how it was run: as §1
T4 sequence (whole entry): T2 sequence (P37231 whole entry)

[5] = biological target: T1, Peroxisome proliferator-activated receptor alpha; assay: Agonist response against human PPAR alpha in transactivation assay
[6] = biological target: T2, Peroxisome proliferator-activated receptor gamma; assay: Agonist response against human PPAR gamma in transactivation assay; assay type: functional
[7] = Area under concentration time curve of compound when administered perorally at a dose of 2 mg/kg to dogs; assay type: ADME, organism-based, Canis lupus familiaris; design: dose 2 mg/kg, route oral; details: dog, in vivo, po
How it was run: (§2)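 Male Sprague-Dawley rats (n = 3) and male adult Beagle dogs (n = 4) were fasted overnight. They received either a 2 mg/kg oral gavage dose or a 0.5 mg/kg IV bolus. Blood was drawn into heparin tubes from a femoral arterial cannula (rat) or the jugular vein (dog) at set time points. Plasma was acidified with 0.5 M formate pH 3.0, stored at -70 °C and quantified by LC-MS/MS.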

[8] = Area under concentration time curve of compound when administered perorally at a dose of 2 mg/kg to rats; assay type: ADME, organism-based; design: dose 2 mg/kg, route oral; details: rat, in vivo, po; how it was run: as §2
[9] = tested on: Rattus norvegicus; assay: Effect (150 mg/kg) on PPAR gamma- mediated effects measured as change in heart weight in rats; assay type: functional
How it was run: (§3)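 Male Sprague-Dawley rats (about 200 g, n = 6) were fed rodent chow and gavaged once daily for 2 weeks with compound in 0.5% methylcellulose. Body weight was recorded on days 1, 4, 6, 8, 11 and 14. Rats were euthanized with CO2 24 h after the last dose, and BAT, heart and liver were weighed. Blood was taken by heart puncture for hematocrit. Results are mean ± SD versus vehicle.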

[10] = tested on: Rattus norvegicus; assay: Effect (150 mg/kg) on PPAR gamma- mediated effects measured as change in hematocrit weight in rats; assay type: functional; how it was run: as §3
[11] = tested on: Rattus norvegicus; assay: Effect (150 mg/kg) on PPAR gamma- mediated effects measured as change in brown adipose tissue weight in rats; assay type: functional; how it was run: as §3
[12] = tested on: Cricetinae gen. sp.; assay: Percentage change in the serum cholesterol upon administration of compound (10 mpk) in hamster; assay type: functional
How it was run: (§4)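 Male Golden Syrian hamsters were fed normal rodent chow and dosed orally once daily with compound. Serum total cholesterol and triglyceride were measured and expressed as percent change versus vehicle controls.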

[13] = tested on: Cricetinae gen. sp.; assay: Percentage change in the serum triglyceride upon administration of compound (10 mpk) in hamster; assay type: functional; how it was run: as §4
[14] = tested on: Rattus norvegicus; assay: Effect (150 mg/kg) on PPAR gamma- mediated effects measured as change in liver weight in rats; assay type: functional; how it was run: as §3
[15] = Oral bioavailability in dog; assay type: ADME, organism-based, Canis lupus familiaris; details: in vivo; how it was run: as §2
[16] = Oral bioavailability in rat; assay type: ADME, organism-based; details: in vivo; how it was run: as §2
[17] = tested on: Rattus norvegicus; assay: Effect (150 mg/kg) on PPAR gamma- mediated effects measured as change in body weight in rats; assay type: functional; how it was run: as §3

Structure (SMILES) | IC50 [1] [µM] | IC50 [2] [µM] | EC50 [5] [µM] | EC50 [6] [µM] | also measured
CCCc1cc(C(=O)CC)cc(CCC)c1O[C@H](C(=O)O)c1ccc(CC(C)C)cc1 | 0.058 | 0.22 | 0.039 | 0.18 | Maximal activation [3]: 807%; Maximal activation [4]: 66%
CCCc1cc2c(=O)n(C(C)C)oc2c(CCC)c1O[C@H](C(=O)O)c1ccc(C(C)C)cc1 | 0.23 | 0.16 | 0.27 | 0.43 | 
CCCc1cc(C(=O)CC)cc(C)c1OC(C(=O)O)c1ccc(C(C)C)cc1 (stereo unspecified) | 0.16 | 0.26 | 0.16 | 0.197 | 
CCCc1cc2c(oc(=O)n2CC)c(CCC)c1O[C@H](C(=O)O)c1ccc(Cl)cc1 | 0.26 | 0.22 |  |  | 
CCC(=O)c1cc(C(C)CC)c(OC(C(=O)O)c2ccccc2)c(C(C)CC)c1 (stereo unspecified) | 6.12 | > 50 |  |  | 
CCCc1cc(C(=O)CC)cc(CCC)c1O[C@H](C(=O)O)c1ccc(C(F)(F)F)cc1 | 0.089 | 0.21 | 0.25 |  | 
CCCc1cc2c(=O)n(C(C)C)oc2c(CCC)c1O[C@H](C(=O)O)c1ccc(CC(C)C)cc1 | 0.79 | 0.26 |  | 0.37 | 
CCCc1cc(C(=O)CC)cc(CCC)c1O[C@H](C(=O)O)c1ccc(OC(C)C)cc1 | 0.043 | 0.2 | 0.11 |  | 
CCCc1cc2c(=O)n(C3CCCCC3)oc2c(CCC)c1O[C@H](C(=O)O)c1ccc(C(C)C)cc1 | > 15 | 0.44 |  |  | 
CCCc1cc2c(oc(=O)n2CCC)c(CCC)c1O[C@H](C(=O)O)c1ccc(C(C)C)cc1 | 0.15 | 0.087 |  | 0.12 | 
CCC(=O)c1cc(Cl)c(OC(C(=O)O)c2ccccc2)c(Cl)c1 (stereo unspecified) | 1.6 | > 50 |  |  | 
CCCc1cc2c(oc(=O)n2C(C)C)c(CCC)c1O[C@H](C(=O)O)c1ccccc1 | 0.55 | 1.79 |  |  | 
CCCc1cc2c(=O)n(C)oc2c(CCC)c1O[C@H](C(=O)O)c1ccccc1 | 0.85 | 3.8 | 0.67 | 0.39 | 
CCCc1cc(C(=O)CC)cc(Cl)c1O[C@H](C(=O)O)c1ccc(C(C)C)cc1 | 0.26 | 0.22 | 0.26 | 0.36 | 
CCC(=O)c1cc(C)c(OC(C(=O)O)c2ccccc2)c(C)c1 (stereo unspecified) | 3 | > 50 |  |  | 
CCCc1cc2c(oc(=O)n2CC)c(CCC)c1O[C@H](C(=O)O)c1ccc(C(C)C)cc1 | 0.074 | 0.099 | 0.29 | 0.12 | AUC [7]: 9.1 µM·h; AUC [8]: 127 µM·h; Heart weight [9]: 1.1 g; Hematocrit [10]: 45.6%; BAT [11]: 0.24 g; Change [12]: -25%; Change [13]: -6%; Liver weight [14]: 22.4 g; bioavailability [15]: 35%; bioavailability [16]: 72%; Body weight [17]: 283 g
